Assay results reported in ChEMBL document CHEMBL1137704, “Photodynamic inactivation of Candida albicans sensitized by tri- and tetra-cationic porphyrin derivatives” (Eur J Med Chem, 2009).
The source made the active and inactive calls. No cut-off for these calls is given here.

Key:
Candida albicans [1] = experiment: Phototoxicity against Candida albicans PC31 in PBS at 10^6 CFU/ml cellular density pretreated for 30 mins irradiated with visible light for 15 mins; format: functional, organism-based
Method in brief: (§1)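 Overnight stationary-phase cells in 10 mM PBS pH 7.0 (2 mL) were dark-incubated with porphyrin for 30 min at 37 °C, then exposed to a 150 W slide-projector lamp filtered through 2.5 cm of water. Dark and light-only controls were included. Survivors were counted as CFU after serial dilution, plating in triplicate on Sabouraud agar and ~48 h at 37 °C. Three separate experiments.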

Candida albicans [2] = experiment: Phototoxicity against Candida albicans PC31 in PBS at 10^6 CFU/ml cellular density at 5 uM after 30 mins in dark at 37 deg C; format: functional, organism-based; method in brief: as §1
Candida albicans [3] = experiment: Drug uptake in Candida albicans PC31 at 10^6 CFU/ml cellular density assessed per 10^6 cells at 1 uM after 30 mins by fluorescence emission analysis; format: ADME, organism-based; settings: in vivo, 0.5 h
Method in brief: (§2)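 Stationary-phase yeast (overnight Sabouraud broth, 37 °C) washed into 10 mM PBS pH 7.0, 2 mL suspensions incubated with sensitizer in the dark at 37 °C. Cells pelleted, resuspended in 2% aqueous SDS, kept overnight at 4 °C, sonicated 30 min. Porphyrin quantified by fluorescence (exc 418, em 650 nm) against SDS calibration standards, normalized to total cell number. Three separate experiments.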

Candida albicans [4] = experiment: Phototoxicity against Candida albicans PC31 in PBS at 10^6 CFU/ml cellular density assessed as cellular inactivation at 5 uM after 30 mins irradiated with visible light for 30 mins; format: functional; method in brief: as §1
Candida albicans [5] = experiment: Phototoxicity against Candida albicans PC31 in PBS at 10^6 CFU/ml cellular density assessed as cellular inactivation at 5 uM after 30 mins irradiated with visible light for 5 mins; format: functional; method in brief: as §1
Candida albicans [6] = experiment: Drug uptake in Candida albicans PC31 at 10^7 CFU/ml cellular density assessed per 10^6 cells at 5 uM after 30 mins by fluorescence emission analysis; format: ADME, organism-based; settings: in vivo, 0.5 h; method in brief: as §2
Candida albicans [7] = experiment: Drug uptake in Candida albicans PC31 at 10^6 CFU/ml cellular density assessed per 10^6 cells at 5 uM after 30 mins by fluorescence emission analysis; format: ADME, organism-based; settings: in vivo, 0.5 h; method in brief: as §2
Candida albicans [8] = experiment: Drug uptake in Candida albicans PC31 at 10^8 CFU/ml cellular density assessed per 10^6 cells at 5 uM after 30 mins by fluorescence emission analysis; format: ADME, organism-based; settings: in vivo, 0.5 h; method in brief: as §2
Candida albicans [9] = experiment: Phototoxicity against Candida albicans PC31 in PBS at 10^7 CFU/ml cellular density assessed as cellular inactivation at 5 uM after 30 mins irradiated with visible light for 30 mins; format: functional; method in brief: as §1

| SMILES | Activity (Candida albicans [1]) | Activity (Candida albicans [2]) | Drug uptake (Candida albicans [3]) [nmol] | Activity (Candida albicans [4]) | Activity (Candida albicans [5]) [%] | Drug uptake (Candida albicans [6]) [nmol] | Drug uptake (Candida albicans [7]) [nmol] | Drug uptake (Candida albicans [8]) [nmol] | Activity (Candida albicans [9]) [%] |
| --- | --- | --- | --- | --- | --- | --- | --- | --- | --- |
| O=S(=O)([O-])c1ccc(-c2c3nc(c(-c4ccc(S(=O)(=O)[O-])cc4)c4ccc([nH]4)c(-c4ccc(S(=O)(=O)[O-])cc4)c4ccc([nH]4)c(-c4ccc(S(=O)(=O)[O-])cc4)c4nc2C=C4)C=C3)cc1.[Na+].[Na+].[Na+].[Na+] | Dose-dependent effect | inactive | 0.03 | inactive |  |  |  |  |  |
| C[N+](C)(C)c1ccc(-c2c3nc(c(-c4ccc([N+](C)(C)C)cc4)c4ccc([nH]4)c(-c4ccc([N+](C)(C)C)cc4)c4nc(c(-c5ccc(C(F)(F)F)cc5)c5ccc2[nH]5)C=C4)C=C3)cc1.[I-].[I-].[I-] |  |  | 0.32 | >99.9994% | 99.99 | 0.12 | 1.48 | 0.01 | 99.9 |
